High-throughput results: PubChem BioAssay, Broad Institute
RAD52 inh: blocks human RAD52 DNA annealing; recombinant RAD52 DNA annealing, FRET fluorescence; inhibition, % at 18.7 µM; 0.46% of 360,000 active; AID 651710;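 active = every replicate showing at least 50% inhibition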
GSIS activator: GLuc luminescence reporter in INS-1E cells, primary screen for activators of glucose-dependent secretion of insulin. INS-1E GLuc reporter insulin secretion, 2-3 h. activation, % at 16.6 µM. 0.61% of 370,000 active. AID 743287;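 active = lowest replicate activation of at least 40%, so every replicate reaches that level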
MLL AF4-AF9 inh: blocks AF4 peptide binding to human AF9. P42568. inhibition, % at 10 µM. AlphaScreen, biotin-AF4 peptide binding to FLAG-AF9. AID 651704. 0.47% of 350,000 active;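 active = every replicate reaching a set inhibition limit, whatever the replicate mean, cut at about 25% in these data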
RAD54 inh: RAD54 (human) branch migration inhibition | Q92698 | RAD54 Holliday junction branch migration, FAM/BHQ fluorescence | 0.14% of 360,000 active | AID 602329 | inhibition, % at 10.4 µM;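 active = mean normalized replicate activity at least 40 and at least half of replicates scoring 40 or more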;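 note: inhibitors cause a drop in the FAM fluorescence signal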
Target sequence (Q92698 whole entry, looked up): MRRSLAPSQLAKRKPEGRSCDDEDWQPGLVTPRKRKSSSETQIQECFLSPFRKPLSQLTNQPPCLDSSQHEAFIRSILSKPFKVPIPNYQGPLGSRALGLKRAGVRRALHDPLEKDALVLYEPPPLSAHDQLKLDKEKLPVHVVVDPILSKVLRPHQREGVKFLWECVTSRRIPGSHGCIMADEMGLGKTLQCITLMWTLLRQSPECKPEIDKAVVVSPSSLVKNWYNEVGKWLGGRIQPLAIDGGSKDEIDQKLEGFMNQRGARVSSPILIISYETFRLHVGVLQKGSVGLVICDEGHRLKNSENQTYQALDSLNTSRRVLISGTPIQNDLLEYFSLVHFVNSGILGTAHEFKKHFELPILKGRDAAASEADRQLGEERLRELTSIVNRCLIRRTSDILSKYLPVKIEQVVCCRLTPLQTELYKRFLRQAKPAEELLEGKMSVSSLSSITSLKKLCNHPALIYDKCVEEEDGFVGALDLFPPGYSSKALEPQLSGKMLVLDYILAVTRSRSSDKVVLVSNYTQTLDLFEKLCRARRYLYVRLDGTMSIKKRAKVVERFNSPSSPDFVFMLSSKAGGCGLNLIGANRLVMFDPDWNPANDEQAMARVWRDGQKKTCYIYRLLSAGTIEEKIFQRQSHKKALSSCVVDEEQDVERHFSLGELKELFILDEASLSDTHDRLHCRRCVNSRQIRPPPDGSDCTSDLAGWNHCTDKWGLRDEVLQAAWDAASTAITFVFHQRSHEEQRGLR
E-selectin induc: E-selectin induction on HUVECs; activation, % at 7.58 µM; HUVEC E-selectin immunofluorescence imaging; normalized: neutral wells 0, TNF-alpha wells 100; P16581; 0.37% of 260,000 active; AID 686992;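 active = mean E-selectin-positive cell signal at least 10% of the positive control, reached in at least 60% of replicates, without over 20% cell loss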
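Assay system: HUVEC, human umbilical vein endothelial cells / Amount: 3,000 HUVEC/well / Controls: TNF-alpha positive control, DMSO neutral control / Compound dosing: single concentration / Medium: EGM-2 over gelatin coat / Evaluation: percent E-selectin-positive cells / Signal: immunofluorescence imaging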
Ecoli rRNA inh: inhibitors of bacterial rRNA selective over humanized ribosomes; E. coli WT GFP vs humanized-ribosome RFP mutants, fluorescence, 24 h; hits give low values; DMSO median 0, no signal -100; GFP signal change (wild-type ribosome), % (no concentration beside the values); 1.6% of 350,000 active;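 active = significant combined selectivity score with lowered wild-type GFP, culture density cut under 30%, mutant RFP and density less affected; inactive = any of these conditions unmet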
Each line names hits and unclear results; the compound was inactive in the other large screens; ! = not confirmed by another sample. This is a sample that favours compounds with a hit; in the whole collection about 2.6% have one here.

Brc1ccc(N/N=C(/N=Nc2nn[nH]n2)c2ccccc2)cc1	MLL AF4-AF9 inh 41.2 (no result: RAD54 inh, E-selectin induc)
Cc1cccc(Nc2nnc(-c3ccc(N4CCOCC4)c([N+](=O)[O-])c3)c3ccccc23)c1	Ecoli rRNA inh -32.4 (no result: E-selectin induc)
C[C@@H]1CN([C@@H](C)CO)C(=O)Cc2cc(NC(=O)C3CCCCC3)ccc2O[C@H]1CN(C)C(=O)NC1CCCCC1	none
CCc1nc2ccc(C(=O)NCc3ccccc3OC)cn2c1N(C)Cc1ccc(N(C)C)cc1	MLL AF4-AF9 inh 26.0 (no result: GSIS activator, E-selectin induc, Ecoli rRNA inh)
COc1ccc([C@@H]2CC=C(C(=O)O)[C@H](c3ccc(F)cc3)N2S(=O)(=O)c2ccc(Cl)cc2)cc1	Ecoli rRNA inh -17.9
O=C(CSc1n[nH]c(=O)n1C1CC1)Nc1ccc(F)c(Cl)c1	none
O=C(CN1CCOCC1)NCC[C@H]1CC[C@H](NC(=O)Nc2ccccc2)[C@H](CO)O1	none
CCOc1ccc(CCNC(=O)COC(=O)c2ccc(C)s2)cc1OCC	GSIS activator 52.3
O=C(Nc1ccc(Cl)cc1)NC1CCCCC1	none (no result: RAD52 inh, GSIS activator, MLL AF4-AF9 inh, E-selectin induc, Ecoli rRNA inh)
C[C@@H]1CN([C@H](C)CO)S(=O)(=O)c2ccc(-c3ccc(F)cc3)cc2O[C@@H]1CN(C)C	none
Cc1cccc(NC(=O)CNC(=O)COc2ccc(-c3ccc(C#N)cc3)cc2)c1C	GSIS activator 66.7 (no result: RAD52 inh, MLL AF4-AF9 inh, RAD54 inh, Ecoli rRNA inh)
COc1ccc(NC(=O)N(C)C[C@H]2OCCCC[C@@H](C)Oc3ccc(NS(=O)(=O)c4ccccc4)cc3C(=O)N([C@H](C)CO)C[C@@H]2C)cc1	RAD52 inh 99
COc1ccc(CC(=O)OCn2nnc3ccccc3c2=O)cc1OC	GSIS activator 44 (no result: RAD54 inh)
O=C(Cc1ccccn1)N1CC(=O)N2[C@H](C1)[C@@H](c1ccc(C#CC3CC3)cc1)[C@@H]2CO	none (no result: RAD54 inh)
Nc1ncnc(NC2CCS(=O)(=O)C2)c1[N+](=O)[O-] (stereo unspecified)	GSIS activator 64.7 (no result: RAD54 inh, E-selectin induc)
NCC[C@H]1CC[C@H](NC(=O)c2ccccc2F)[C@@H](CO)O1	none
COc1ccc(S(=O)(=O)Nc2ccc3c(c2)C(=O)N([C@@H](C)CO)C[C@H](C)[C@@H](CN(C)CC2CC2)O3)cc1	none (no result: RAD54 inh)
CN(C)c1ccc(-n2cccc2/C=C/[N+](=O)[O-])cc1	MLL AF4-AF9 inh 25 (no result: E-selectin induc)
COc1cccc(S(=O)(=O)N2C[C@@H]3N[C@H](C2)C3c2ccc(-c3cccc(C)c3)cc2)c1 (stereo partly specified)	RAD52 inh 57! (no result: RAD54 inh)
O=C(NC1CCCCCC1)C1CCC(=O)N(Cc2ccccc2F)C1 (stereo unspecified)	none
Cc1noc(C)c1S(=O)(=O)Nc1ccc2c(c1)C(=O)N([C@@H](C)CO)C[C@H](C)[C@H](CN(C)Cc1ccc3c(c1)OCO3)O2	E-selectin induc 401.4
Cc1cccc(N=C2NC(=O)/C(=C/c3cccn3C)S2)c1C	Ecoli rRNA inh -26
COc1ccc(CN(C)C[C@H]2OCCCC[C@@H](C)Oc3ccc(NS(=O)(=O)c4ccc(F)cc4)cc3C(=O)N([C@@H](C)CO)C[C@@H]2C)cc1	none (no result: E-selectin induc)
O=C(C[C@H]1C[C@H]2c3cc(NC(=O)Nc4ccc(F)cc4)ccc3O[C@H]2[C@@H](CO)O1)NC1CCCCC1	none (no result: MLL AF4-AF9 inh)
COc1ccc(N2CCN(C(=O)c3[nH]c(C(F)(F)F)nc3-c3ccccc3)CC2)cc1	Ecoli rRNA inh -26
C[C@H](CO)N1C[C@H](C)[C@H](CN(C)S(=O)(=O)c2ccc(Cl)cc2)Oc2ccc(NC(=O)NC3CCCCC3)cc2C1=O	E-selectin induc 435.6
O=C(c1cccc(S(=O)(=O)N2CCCCC2)c1)N1CCN(c2ccccc2)CC1	none
COCCCNC(=O)c1ccc2c(=O)n(Cc3ccc(Cl)cc3)c(=S)[nH]c2c1	E-selectin induc 48.6 (no result: GSIS activator)
CCCN1[C@@H]2c3ccc(-c4ccc(OC)cc4)c(=O)n3C[C@@H]2[C@@H](CO)[C@@H]1C(=O)NCC	none
C[C@H]1CN([C@@H](C)CO)C(=O)c2ccccc2-c2ccccc2CO[C@H]1CN(C)Cc1ccc2c(c1)OCCN2C	MLL AF4-AF9 inh 34
CO[C@@H]1CN(C)C(=O)c2ccc(NC(=O)C3CCCCC3)cc2OC[C@H](C)NC[C@H]1C	none
C[C@@H]1CN([C@@H](C)CO)C(=O)Cc2cc(NC(=O)c3ccncc3)ccc2O[C@@H]1CN(C)S(C)(=O)=O	E-selectin induc 37
O=C1CCc2cc(S(=O)(=O)N3CCN(c4ccc(F)cc4)CC3)cc3c2N1CC3	GSIS activator 47 (no result: RAD54 inh)
CCOc1ccc(NC(=O)CN(C)C(=O)c2cccc3ccccc23)cc1OCC	none
Cn1cnc([N+](=O)[O-])c1S(=O)(=O)Nc1ccccc1	none
COc1ccccc1NC(=O)N[C@H]1CC[C@H](CCn2cc(-c3ccccc3OC)nn2)O[C@H]1CO	none (no result: GSIS activator, Ecoli rRNA inh)
CC(C)C(=O)Nc1nnc(NC(=S)Nc2ccccc2)s1	Ecoli rRNA inh -34.2 (no result: E-selectin induc)
C[C@@H]1CCCCO[C@H](CN(C)C)[C@@H](C)CN([C@@H](C)CO)C(=O)c2cc(NS(=O)(=O)c3ccc(Cl)cc3)ccc2O1	none
Cc1cc(-c2ccccc2)n2nc(N)nc2n1	GSIS activator 49
COc1cccc(S(=O)(=O)N2CC3(CCN(C)CC3)c3c([nH]c4cc(OC)ccc34)[C@H]2CO)c1	none (no result: RAD54 inh)
Cc1ccc(CS(=O)Cc2ccc(C(=O)NCc3ccccc3)o2)cc1 (stereo unspecified)	GSIS activator 43 (no result: E-selectin induc)
COc1ccc(N2CCN(Cc3nc(-c4ccccc4)no3)CC2)cc1	Ecoli rRNA inh -19 (no result: RAD54 inh)
O=C(CCSCc1ccccc1F)NCc1cccnc1	none (no result: RAD54 inh)
O=c1[nH]c2c(cnn2-c2ccc(Cl)cc2)c(=O)n1-c1cccc(Cl)c1	Ecoli rRNA inh -34.5 (no result: RAD54 inh)
O=C(NNC(=O)c1cc(-c2ccc(Br)cc2)nc2ccccc12)c1csc(N2CCOCC2)n1	none (no result: GSIS activator, Ecoli rRNA inh)
COc1ccc(-c2cn(CC[C@@H]3CC[C@H](NS(=O)(=O)c4ccccc4C)[C@H](CO)O3)nn2)cc1	none
CCCN(C)C[C@@H]1Oc2cc(-c3cccnc3)ccc2S(=O)(=O)N([C@@H](C)CO)C[C@@H]1C	none
O=S(=O)(Nc1ccc(-n2cccc2)cc1)c1ccc(F)cc1	none
O=C(NCCc1c[nH]c2ccccc12)c1ccc2[nH]c(=O)c(=O)[nH]c2c1	none (no result: E-selectin induc)
CC(C)NC(=O)Nc1ccc2c(c1)CC(=O)N([C@H](C)CO)C[C@H](C)[C@H](CN(C)Cc1ccc(Cl)c(Cl)c1)O2	E-selectin induc 59
Cc1c(Cc2ccc3c(c2)OCO3)sc(NC(=O)C2CC2)c1C(N)=O	Ecoli rRNA inh -26.8
COc1ccc(NC(=O)N(C)C[C@@H]2Oc3c(NS(=O)(=O)c4ccccc4)cccc3C(=O)N([C@H](C)CO)C[C@H]2C)cc1	none (no result: RAD52 inh, MLL AF4-AF9 inh, RAD54 inh)
Fc1ccc(CNC(=S)Nc2cccc(C(F)(F)F)c2)cc1	none (no result: RAD52 inh, MLL AF4-AF9 inh, RAD54 inh, E-selectin induc, Ecoli rRNA inh)
C(=N\N1CCN(c2ccccn2)CC1)/c1cccc2ccccc12	MLL AF4-AF9 inh 27.0, Ecoli rRNA inh -20.8
Cc1[nH]c2c(Cl)cccc2c(=O)c1CN1CCCCCC1	none
C[C@@H]1CCCCO[C@H](CN(C)C(=O)Nc2ccc(C(F)(F)F)cc2)[C@H](C)CN([C@H](C)CO)C(=O)c2cc(NS(C)(=O)=O)ccc2O1	none
CCC(C)NC(=O)c1c(N)n(/N=C/c2ccccn2)c2nc3ccccc3nc12 (stereo unspecified)	none (no result: GSIS activator, MLL AF4-AF9 inh, E-selectin induc)
COc1ccc(CC(=O)OCN2C(=O)c3ccccc3C2=O)cc1	none (no result: RAD52 inh, MLL AF4-AF9 inh, E-selectin induc, Ecoli rRNA inh)
CCOc1ccc(-c2nnc(SCC(=O)N3CCNC3=O)o2)cc1	MLL AF4-AF9 inh 27.9
COc1ccc(NC(=O)N(C)C[C@H]2OCCCC[C@@H](C)Oc3ccc(NS(=O)(=O)c4ccc(OC)cc4)cc3C(=O)N([C@@H](C)CO)C[C@@H]2C)cc1	none (no result: RAD52 inh, MLL AF4-AF9 inh)
O=C(/C=C(\Nc1cc(Cl)c(F)c(Cl)c1)c1ccccc1)c1ccccc1	GSIS activator 157.2 (no result: MLL AF4-AF9 inh, RAD54 inh)
Oc1ccc(COCc2ccccc2)c2cccnc12	MLL AF4-AF9 inh 66 (no result: RAD52 inh, GSIS activator, E-selectin induc, Ecoli rRNA inh)
Cn1ccc2c(-c3cccnc3)cc3c(c21)C1CCC3O1 (stereo unspecified)	none
